Data: ChEMBL document CHEMBL5108058 (J Med Chem, 2022)

How the values were obtained:
SARS-CoV-2 [1] = assay: Antiviral activity against SARS-CoV-2-BetaCoV/belgium/GHB-03021/2020 infected in human Huh-7 cells assessed as reduction in cytopathic effect pre-infected with virus on day 0 followed by compound addition on day 1 and measured after 4 days post infection by MTT assay; type: functional, organism-based; details: Severe acute respiratory syndrome coronavirus 2, BetaCoV/belgium/GHB-03021/2020, Huh-7
[2] = MRT in CD-1 mouse plasma at 100 mg/kg, po measured at 0.5 to 3 hrs; type: ADME, organism-based; details: in vivo, time 0.5-3 hrs
In short: (§1)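 Male CD-1 mice, 4 weeks old, given 100 mg/kg by intragastric gavage in DOPS liposomal formulation (1 mM DOPS final). Tail-vein blood sampled at 0.5, 1 and 3 h; terminal heart blood, BALF and lungs at 5 h. EDTA plasma kept at −80 °C until analysis; parameters by non-compartmental analysis.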

SARS-CoV-2 [3] = assay: Antiviral activity against SARS-Cov2 […] infected in Calu-3 cells assessed as reduction in viral particle release measured after 24 hrs; type: functional, organism-based; details: Severe acute respiratory syndrome coronavirus 2, Calu-3, 24 h
[4] = AUC (0 to t) in CD-1 mouse BALF at 25 mg/kg, INH using nebulizer measured at 5 hrs; type: ADME, organism-based, Bronchoalveolar lavage; design: dose 25 mg/kg, time 5 hrs, route inh; details: in vivo, inhaled_or_intranasal
[5] = Oral bioavailability in CD-1 mouse at 100 mg/kg measured at 0.5 to 3 hrs; type: ADME, organism-based; details: in vivo, time 0.5-3 hrs; in short: as §1
[6] = Tmax in CD-1 mouse plasma at 100 mg/kg, po measured at 0.5 to 3 hrs; type: ADME, organism-based; details: in vivo, time 0.5-3 hrs; in short: as §1
[7] = AUC (0 to t) in CD-1 mouse plasma at 100 mg/kg, po measured at 0.5 to 3 hrs; type: ADME, organism-based; design: time lower 0.5 hrs, dose 100 mg/kg, time upper 3 hrs, route po; details: in vivo; in short: as §1
[8] = Cmax in CD-1 mouse Epithelial lining fluid at 25 mg/kg, INH using nebulizer measured at 0.25 to 24 hrs; type: ADME, organism-based; design: time lower 0.25 hrs, dose 25 mg/kg, time upper 24 hrs, route inh; details: in vivo, inhaled_or_intranasal
In short: (§2)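 Male outbred CD-1 mice, 4 weeks old. Compound in a DOPS liposomal formulation (1 mM DOPS final), 25 mg/kg by nebulizer inhalation. Mice euthanized at 0.25, 0.5, 1, 2, 4, 8 and 24 h for heart blood (EDTA plasma), bronchoalveolar lavage and lung homogenate. ELF levels derived from BALF by urea method; non-compartmental PK analysis.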

[9] = Apparent oral clearance in CD-1 mouse plasma at 25 mg/kg, INH using nebulizer measured at 0.25 to 24 hrs; type: ADME, organism-based; details: time 0.25-24 hrs; in short: as §2
[10] = Cmax in CD-1 mouse plasma at 100 mg/kg, po measured at 0.5 to 3 hrs; type: ADME, organism-based; design: time 0.5-3 hrs, dose 100 mg/kg, route po; details: in vivo; in short: as §1
[11] = Cmax in CD-1 mouse BALF at 25 mg/kg, INH using nebulizer measured at 5 hrs; type: ADME, organism-based, Bronchoalveolar lavage; design: time 5 hrs, dose 25 mg/kg, route inh; details: in vivo, inhaled_or_intranasal
[12] = Cmax in CD-1 mouse lung at 25 mg/kg, INH using nebulizer measured at 0.25 to 24 hrs; type: ADME, organism-based; design: dose 25 mg/kg, time 0.25-24 hrs, route inh; details: inhaled or intranasal; in short: as §2
[13] = Observed apparent volume of distribution in CD-1 mouse plasma at 25 mg/kg, INH using nebulizer measured at 0.25 to 24 hrs; type: ADME, organism-based; details: in vivo, inhaled_or_intranasal, time 0.25-24 hrs; in short: as §2
[14] = Half life in CD-1 mouse plasma at 100 mg/kg, po measured at 0.5 to 3 hrs; type: ADME, organism-based; details: in vivo, time 0.5-3 hrs; in short: as §1
[15] = AUC (0 to t) in CD-1 mouse Epithelial lining fluid at 25 mg/kg, INH using nebulizer measured at 0.25 to 24 hrs; type: ADME, organism-based; design: time upper 24 hrs, dose 25 mg/kg, time lower 0.25 hrs, route inh; details: in vivo, inhaled_or_intranasal; in short: as §2
SARS-CoV-2 [16] = assay: Antiviral activity against SARS-CoV-2-alphaB.1.1.7 infected in human A549 cells expressing ACE2 and TMPRSS2 assessed as reduction in cytopathic effect pre-infected with virus on day 0 followed by compound addition on day 1 and measured after 4 days post infection by MTS assay; type: functional, organism-based; details: Severe acute respiratory syndrome coronavirus 2, alphaB.1.1.7, A549
SARS-CoV-2 [17] = assay: Antiviral activity against SARS-CoV-2-GHB-03021/2020 infected in African green monkey Vero E6 cells assessed as reduction in cytopathic effect pre-infected with virus on day 0 followed by compound addition on day 1 and measured after 4 days post infection in presence of CP-100356 by MTS assay; type: functional, organism-based; details: Severe acute respiratory syndrome coronavirus 2, GHB-03021/2020, Vero C1008
Vero C1008 = assay: Cytotoxicity against African green monkey Vero E6 cells assessed as reduction in cell viability; type: toxicity, cell-based; details: chlorocebus sabaeus
In short: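 VeroE6-eGFP cells maintained in DMEM with 10% FBS and G418. Compound toxicity measured without virus by standard MTS assay in parallel with the antiviral test. At least two independent dose–response curves.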

[18] = Observed apparent volume of distribution in CD-1 mouse plasma at 100 mg/kg, po measured at 0.5 to 3 hrs; type: ADME, organism-based; details: in vivo, time 0.5-3 hrs; in short: as §1
[19] = Tmax in CD-1 mouse plasma at 25 mg/kg, INH using nebulizer measured at 0.25 to 24 hrs; type: ADME, organism-based; details: in vivo, inhaled_or_intranasal, time 0.25-24 hrs; in short: as §2
[20] = Cmax in CD-1 mouse plasma at 25 mg/kg, INH using nebulizer measured at 0.25 to 24 hrs; type: ADME, organism-based; design: dose 25 mg/kg, time 0.25-24 hrs, route inh; details: in vivo, inhaled_or_intranasal; in short: as §2
[21] = AUC (0 to t) in CD-1 mouse plasma at 25 mg/kg, INH using nebulizer measured at 0.25 to 24 hrs; type: ADME, organism-based; design: time lower 0.25 hrs, dose 25 mg/kg, time upper 24 hrs, route inh; details: in vivo, inhaled_or_intranasal; in short: as §2
SARS-CoV-2 [22] = assay: Antiviral activity against SARS-Cov2 […] infected in Calu-3 cells assessed as viral plaque reduction; type: functional, organism-based; details: Severe acute respiratory syndrome coronavirus 2, Calu-3

With `CC(C)(C)OC(=O)Nc1cccn([C@@H](CC2CC2)C(=O)N[C@@H](C[C@@H]2CCNC2=O)C(=O)C(=O)NCc2ccccc2)c1=O` the EC50 (SARS-CoV-2 [1]) was 3.4 µM, the MRT [2] was 2.57 h and the EC50 (SARS-CoV-2 [3]) was 2.4 µM. The AUCt [4] was 5.1622 µg·h/mL, the bioavailability [5] was 17% and the Tmax [6] was 2.5 h. It also gave an AUCt [7] of 1.06149 µg·h/mL, a Cmax [8] of 433520 ng/mL and a CL/F [9] of 83.9 mL/min/kg. The Cmax [10] was 357 ng/mL, the Cmax [11] was 2330.33 ng/mL and the Cmax [12] was 262000 ng/g. For the same compound, the Vz/F [13] was 141.07 L/kg, the t1/2 [14] was 1.3 h and the AUCt [15] was 1042.34 µg·h/mL. For the same compound, the EC50 (SARS-CoV-2 [16]) was 0.84 µM, the EC50 (SARS-CoV-2 [17]) was 1.3 µM and the CC50 (Vero C1008) was > 100 µM. The Vz/F [18] was 131.34 L/kg, the Tmax [19] was 0.33 h and the Cmax [20] was 236.47 ng/mL. It also gave an AUCt [21] of 2.89663 µg·h/mL.
With `CC(C)(C)OC(=O)Nc1cccn(C(CC2CC2)C(=O)N[C@@H](C[C@@H]2CCNC2=O)C(=O)C(=O)NCc2ccccc2)c1=O` (mixture of isomers) the EC50 (SARS-CoV-2 [22]) was 4 µM.
